# Measured values as given in article PMC11293336 (Cell Reports Medicine, 2024).
# Tested on: patients with recurrent high-grade glioma
# Assay: Dose-limiting toxicities and adverse events of oral terameprocol, GATOR trial
# Type: in vivo, human
# How it was run: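 Patients ≥18 y with recurrent supratentorial grade III–IV glioma took oral capsules once daily, days 1–5 every 28 days, fasted; an amended cohort took 6,000 mg/day with a meal within 30 min. 3+3 escalation over 1,200–6,000 mg/day. DLT window was the first 4 weeks: ANC <500/μL, platelets <25,000/μL, febrile neutropenia, hematologic toxicity preventing >80% of dose, grade 3–4 seizure/intracranial hemorrhage, grade 3 QTcF. AEs CTCAE-graded.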
# [1] = DLT, 2,400 mg/day EXP (expanded dose cohort), N=4
# [2] = DLT, 6,000 mg/day with meal, N=4
# [3] = related to terameprocol, all cycles, N = 19
compound,measurement,setting,value
"COc1ccc(C[C@@H](C)[C@@H](C)Cc2ccc(OC)c(OC)c2)cc1OC [terameprocol, meso-tetra-O-methyl nordihydroguaiaretic acid]",% of patients with DLT per dose level,"1,200 mg/day, N=3",0%
same,% of patients with DLT per dose level,"2,400 mg/day EXP (expanded dose cohort), N=4",0%
same,% of patients with DLT per dose level,"2,400 mg/day, N=3",33%
same,% of patients with DLT per dose level,"3,600 mg/day, N=3",0%
same,% of patients with DLT per dose level,"6,000 mg/day with meal, N=4",0%
same,% of patients with DLT per dose level,"6,000 mg/day, N=3",0%
same,tolerability of oral terameprocol,"1,200-6,000 mg/day, days 1–5 every 28 days",without major toxicities and generally well tolerated and safe and well tolerated
same,patients who experienced DLT,"DL2fasted 2,400 mg/day cohort",1/3
same,DLT,"DL3fasted 3,600 mg/day, three patients",no DLTs
same,DLT,"DL4fasted 6,000 mg/day, three patients",no DLTs
same,DLT,"DL4fed 6,000 mg/day with food",No DLTs
same,<80% of expected terameprocol dose due to hematologic toxicity,"DLT, 1,200 mg/day, N=3",0
same,Febrile neutropenia,"DLT, 1,200 mg/day, N=3",0
same,Grade 3–4 non-hematologic toxicity,"DLT, 1,200 mg/day, N=3",0
same,Grade 3–4 seizure or intracranial hemorrhage,"DLT, 1,200 mg/day, N=3",0
same,"Platelets <25,000/mm^3","DLT, 1,200 mg/day, N=3",0
same,<80% of expected terameprocol dose due to hematologic toxicity,[1],0
same,Febrile neutropenia,[1],0
same,Grade 3–4 non-hematologic toxicity,[1],0
same,Grade 3–4 seizure or intracranial hemorrhage,[1],0
same,"Platelets <25,000/mm^3",[1],0
same,<80% of expected terameprocol dose due to hematologic toxicity,"DLT, 2,400 mg/day, N=3",0
same,Febrile neutropenia,"DLT, 2,400 mg/day, N=3",0
same,Grade 3–4 non-hematologic toxicity,"DLT, 2,400 mg/day, N=3",1
same,Grade 3–4 seizure or intracranial hemorrhage,"DLT, 2,400 mg/day, N=3",0
same,"Platelets <25,000/mm^3","DLT, 2,400 mg/day, N=3",0
same,<80% of expected terameprocol dose due to hematologic toxicity,"DLT, 3,600 mg/day, N=3",0
same,Febrile neutropenia,"DLT, 3,600 mg/day, N=3",0
same,Grade 3–4 non-hematologic toxicity,"DLT, 3,600 mg/day, N=3",0
same,Grade 3–4 seizure or intracranial hemorrhage,"DLT, 3,600 mg/day, N=3",0
same,"Platelets <25,000/mm^3","DLT, 3,600 mg/day, N=3",0
same,<80% of expected terameprocol dose due to hematologic toxicity,[2],0
same,Febrile neutropenia,[2],0
same,Grade 3–4 non-hematologic toxicity,[2],0
same,Grade 3–4 seizure or intracranial hemorrhage,[2],0
same,"Platelets <25,000/mm^3",[2],0
same,<80% of expected terameprocol dose due to hematologic toxicity,"DLT, 6,000 mg/day, N=3",0
same,Febrile neutropenia,"DLT, 6,000 mg/day, N=3",0
same,Grade 3–4 non-hematologic toxicity,"DLT, 6,000 mg/day, N=3",0
same,Grade 3–4 seizure or intracranial hemorrhage,"DLT, 6,000 mg/day, N=3",0
same,"Platelets <25,000/mm^3","DLT, 6,000 mg/day, N=3",0
same,patients off treatment due to toxicity,all dose levels,No patients
same,DLT,"dose expansion at DL2fasted 2,400 mg/day, three additional patients",no additional DLTs
same,"Alanine aminotransferase increased, Grade 1",[3],2 (10.5%) No. of patients (%)
same,"Alanine aminotransferase increased, Total",[3],2 (10.5%) No. of patients (%)
same,"Anemia, Grade 1",[3],4 (21.1%) No. of patients (%)
same,"Anemia, Total",[3],4 (21.1%) No. of patients (%)
same,"Anorexia, Grade 1",[3],2 (10.5%) No. of patients (%)
same,"Anorexia, Grade 2",[3],1 (5.3%) No. of patients (%)
same,"Anorexia, Total",[3],3 (15.8%) No. of patients (%)
same,"Arthralgia, Grade 1",[3],1 (5.3%) No. of patients (%)
same,"Arthralgia, Total",[3],1 (5.3%) No. of patients (%)
same,"Aspartate aminotransferase increased, Grade 1",[3],1 (5.3%) No. of patients (%)
same,"Aspartate aminotransferase increased, Total",[3],1 (5.3%) No. of patients (%)
same,"Blood bilirubin increased, Grade 1",[3],1 (5.3%) No. of patients (%)
same,"Blood bilirubin increased, Total",[3],1 (5.3%) No. of patients (%)
same,"Constipation, Grade 1",[3],1 (5.3%) No. of patients (%)
same,"Constipation, Total",[3],1 (5.3%) No. of patients (%)
same,"Diarrhea, Grade 1",[3],2 (10.5%) No. of patients (%)
same,"Diarrhea, Total",[3],2 (10.5%) No. of patients (%)
same,"Electrocardiogram QT corrected interval prolonged, Grade 3",[3],1 (5.3%) No. of patients (%)
same,"Electrocardiogram QT corrected interval prolonged, Total",[3],1 (5.3%) No. of patients (%)
same,"Fatigue, Grade 1",[3],2 (10.5%) No. of patients (%)
same,"Fatigue, Grade 2",[3],2 (10.5%) No. of patients (%)
same,"Fatigue, Total",[3],4 (21.1%) No. of patients (%)
same,"Fever, Grade 1",[3],1 (5.3%) No. of patients (%)
same,"Fever, Total",[3],1 (5.3%) No. of patients (%)
same,"Gastrointestinal pain, Grade 1",[3],1 (5.3%) No. of patients (%)
same,"Gastrointestinal pain, Total",[3],1 (5.3%) No. of patients (%)
same,"Hyperglycemia, Grade 1",[3],1(5.3%) No. of patients (%)
same,"Hyperglycemia, Total",[3],1 (5.3%) No. of patients (%)
same,"Hyperkalemia, Grade 2",[3],1 (5.3%) No. of patients (%)
same,"Hyperkalemia, Total",[3],1 (5.3%) No. of patients (%)
same,"Hypernatremia, Grade 1",[3],1 (5.3%) No. of patients (%)
same,"Hypernatremia, Total",[3],1 (5.3%) No. of patients (%)
same,"Hypertension, Grade 1",[3],1 (5.3%) No. of patients (%)
same,"Hypertension, Total",[3],1 (5.3%) No. of patients (%)
same,"Hypocalcemia, Grade 1",[3],1 (5.3%) No. of patients (%)
same,"Hypocalcemia, Total",[3],1 (5.3%) No. of patients (%)
same,"Hypokalemia, Grade 1",[3],1 (5.3%) No. of patients (%)
same,"Hypomagnesemia, Grade 1",[3],3 (15.8%) No. of patients (%)
same,"Hypomagnesemia, Grade 2",[3],1 (5.3%) No. of patients (%)
same,"Hypomagnesemia, Total",[3],4 (21.1%) No. of patients (%)
same,"Hyponatremia, Grade 1",[3],3 (15.8%) No. of patients (%)
same,"Hyponatremia, Total",[3],3 (15.8%) No. of patients (%)
same,"Hypophosphatemia, Grade 1",[3],1 (5.3%) No. of patients (%)
same,"Hypophosphatemia, Total",[3],1 (5.3%) No. of patients (%)
same,"Lymphocyte count decreased, Grade 2",[3],1 (5.3%) No. of patients (%)
same,"Lymphocyte count decreased, Grade 3",[3],1 (5.3%) No. of patients (%)
same,"Lymphocyte count decreased, Total",[3],2 (10.5%) No. of patients (%)
same,"Mouth sores, Grade 1",[3],1 (5.3%) No. of patients (%)
same,"Mouth sores, Total",[3],1 (5.3%) No. of patients (%)
same,"Muscle cramp, Grade 1",[3],1 (5.3%) No. of patients (%)
same,"Muscle cramp, Total",[3],1 (5.3%) No. of patients (%)
same,"Muscle weakness lower limb, Grade 1",[3],1 (5.3%) No. of patients (%)
same,"Muscle weakness lower limb, Total",[3],1 (5.3%) No. of patients (%)
same,"Nausea, Grade 1",[3],3 (15.8%) No. of patients (%)
same,"Nausea, Total",[3],3 (15.8%) No. of patients (%)
same,"Platelet count decreased, Grade 1",[3],1 (5.3%) No. of patients (%)
same,"Platelet count decreased, Total",[3],1 (5.3%) No. of patients (%)
same,"Rash, maculopapular, Grade 1",[3],1 (5.3%) No. of patients (%)
same,"Rash, maculopapular, Total",[3],1 (5.3%) No. of patients (%)
same,"Vomiting, Grade 1",[3],2 (10.5%) No. of patients (%)
same,"Vomiting, Total",[3],2 (10.5%) No. of patients (%)
same,"Weight loss, Grade 1",[3],1 (5.3%) No. of patients (%)
same,"Weight loss, Total",[3],1 (5.3%) No. of patients (%)
